The source of these data is ChEMBL document CHEMBL2331371, “Natural products inspired synthesis of neuroprotective agents against H₂O₂-induced cell death” (Bioorg Med Chem Lett, 2013).

The source made the active and inactive calls. The calls are words filed in the database; no cut-off is given here.

For assay [1], the system named is PC-12. As to the kind of experiment: Neuroprotective activity against H2O2-induced oxidative stress in rat PC12 cells assessed as increase in cell viability treated for 6 hrs prior to H2O2 addition measured after 18 hrs by Synergy Hybrid H1 reader analysis. In kind it is functional, cell-based. An outline of the steps: (§1)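 PC12 cells pretreated 6 h with compound at 0.1, 1, 10, 50, 100 or 150 µM, then challenged with 100 µM H2O2 for a further 18 h. Untreated cells served as 100% survival. Cells harvested for viability assay. Triplicates with three separate culture batches; means ± SEM, Student t-test, p<0.05.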

For assay [2], the system named is PC-12. In words: Effect on Na+/K+ ATPase activity in rat PC12 cells assessed as inorganic phosphate liberation using ATP as substrate at 50 uM after 1 hr by colorimetric analysis. In kind it is cell-based. The procedure, abridged: (§2)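 Adherent PC12 cells exposed 1 h to 50 µM compound, either alone or together with 100 µM H2O2, then harvested. ATPase assayed in two parallel runs, total and ouabain-insensitive. Inorganic phosphate formed in 30 min quantified colorimetrically; Na+/K+-ATPase activity taken as the difference without versus with ouabain. Triplicate experiments; means ± SEM, Student t-test.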

The test system of assay [3] is PC-12. In words: Neuroprotective activity against H2O2-induced oxidative stress in rat PC12 cells assessed as increase in cell viability at 0.1 to 10 uM treated for 6 hrs prior to H2O2 addition measured after 18 hrs by Synergy Hybrid H1 reader analysis. Type of assay: functional, cell-based. An outline of the steps:
as §1

The test system of assay [4] is PC-12. As to the kind of experiment: Inhibition of H2O2-induced decrease in Na+/K+ ATPase activity in rat PC12 cells assessed as increase in inorganic phosphate liberation using ATP as substrate at 50 uM after 1 hr by colorimetric analysis in presence H2O2. In kind it is cell-based. An outline of the steps:
as §2

Assay [5] has as its system PC-12. As to the kind of experiment: Neuroprotective activity against H2O2-induced oxidative stress in rat PC12 cells assessed as increase in cell viability at 0.1 to 150 uM treated for 6 hrs prior to H2O2 addition measured after 18 hrs by Synergy Hybrid H1 reader analysis. Type of assay: functional, cell-based. An outline of the steps:
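PC12 cells pretreated 6 h with test agent (0.1, 1, 10, 50, 100, 150 µM), then 100 µM H₂O₂ added for a further 18 h. Untreated cells set as 100% survival; H₂O₂-only cells as injury control. Cells then harvested for viability assay. Triplicate runs over three separate culture batches; means ± SEM, Student t-test, p < 0.05.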

As for `C[C@]12CCCC[C@H]1C(=O)C=C2c1ccoc1`, in the assay with PC-12 [1], the Activity entry is “Dose-dependent effect”. The result in the assay on PC-12 [2] was inactive. Besides, in the assay with PC-12 [3], the outcome was Active. Moreover, the inhibition result in the assay on PC-12 [4] was “Active”.
As to `C[C@]12CCCC[C@@]1(O)C(=O)CC2c1ccoc1` (single isomer, unassigned), the outcome in the assay on PC-12 [2] was inactive. Further, in the assay on PC-12 [5], the result was Active.
With `C[C@]12CCCC[C@@]1(O)C(=O)C=C2c1ccoc1`, in the assay with PC-12 [1], the Activity entry is “Dose-dependent effect”. Also, in the assay with PC-12 [2], the result was inactive. Besides, the outcome in the assay on PC-12 [3] was Active.
Regarding `C[C@]12CCCC[C@@]1(O)C(=O)C[C@H]2c1ccco1`, the Activity entry in the assay on PC-12 [1] is “Dose-dependent effect”. The outcome with PC-12 [2] was inactive. Also, in the assay on PC-12 [4], the inhibition entry was “Active”.
On to `C[C@]12CCCC[C@@]1(O)C(=O)C=C2c1ccco1`, for which the outcome with PC-12 [2] was inactive. Besides, in the assay on PC-12 [5], the result was Active. In the assay on PC-12 [4], the inhibition entry was “Active”.
Turning to `C[C@]12CCCC[C@@]1(O)OC(=O)C=C2c1ccoc1`, the Activity entry with PC-12 [1] was “Dose-dependent effect”. Also, in the assay with PC-12 [2], the outcome was inactive. Also, in the assay on PC-12 [4], the inhibition entry was “Active”.
